Results: the RNAGym collection of RNA variant scans (doi:10.1038/nmeth.2970)

B1: GFP aptamer (parent)
chain: GCUUCUGGACUGCGAUGGGAGCACGAAACGUCGUGGCGCAAUUGGGUGGGGAAAGUCCUUAAAAGAGGGCCACCACAGAAGC

Variants of: B1
Experiment: HiTS-RAP
Details: with EGFP
Method in brief: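 Aptamer templates containing a T7 promoter and ter site were sequenced on an Illumina GAIIx flowcell, transcribed in situ with T7 RNA polymerase and halted with GST-Tus for 30 minutes at 37°C. Clusters were imaged after 30 minutes at room temperature with EGFP-mOrange at 0.04 nM to 625 nM in fivefold steps. Kd was obtained from per-lane weighted Hill fits to decay-corrected, sequencing-normalised, per-sequence mean intensities, geometrically averaged over lanes. Three lanes entered that average, and non-rising sequences were given 125 nM.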

Row | Variant | Kd
1 | A27G C37U | 3.28 nM
2 | A66U | 8.88 nM
3 | A20G A26G | 7.96 nM
4 | C13G | 6.37 nM
5 | A27G A79G | 2.94 nM
6 | A20G A62G | 13.1 nM
7 | G25A A28G | 5.89 nM
8 | A28U | 4.46 nM
9 | A28G | 4.55 nM
10 | A28C | 6.92 nM
11 | G35C | ≥ 125 nM
12 | A75G A79G | 6.58 nM
13 | U3C | 4.42 nM
14 | U3G | 5.4 nM
15 | A15U | 10.3 nM
16 | A28G A79G | 3.44 nM
17 | A27G | 4.28 nM
18 | A27U | 3.98 nM
19 | G14A A26G | 7.76 nM
20 | C76A | 13.6 nM
21 | C76G | 28.8 nM
22 | C24A | 10.6 nM
23 | C24U | 4.82 nM
24 | G44C | 34.8 nM

Row | Variant | Kd
25 | G44A | 5.26 nM
26 | G44U | 93.2 nM
27 | C32U G68A | 60.2 nM
28 | U31C G68A | 28.1 nM
29 | U11C A28G | 15.9 nM
30 | A28G G68A | 32.8 nM
31 | U11C A27G | 3.8 nM
32 | C82U | 4.16 nM
33 | A9G A27G | 21 nM
34 | C58U C73U | 0.976 nM
35 | U11C U31C | 14.2 nM
36 | C10U A77G | 36 nM
37 | C37U U43C | 12.8 nM
38 | A77U | 10.8 nM
39 | A28G A41G | 2.01 nM
40 | G33U | 35.1 nM
41 | G33A | 11.6 nM
42 | G33C | ≥ 125 nM
43 | G67U | 9.04 nM
44 | G67A | 14.2 nM
45 | C74U | 6.27 nM
46 | C74G | 14.5 nM
47 | G49C | 57.7 nM
48 | G49A | 21.5 nM

Row | Variant | Kd
49 | G68U | 15.9 nM
50 | G30U | 3.95 nM
51 | G30C | 4.2 nM
52 | A23G A26G | 35.8 nM
53 | U47C C73U | 44.3 nM
54 | A41G U47C | 2.42 nM
55 | A20G G25A | 10.8 nM
56 | G25A C58U | 2.17 nM
57 | G65C | 35.3 nM
58 | A64U | ≥ 125 nM
59 | A64C | ≥ 125 nM
60 | A64G | ≥ 125 nM
61 | A27G G46A | 12.7 nM
62 | A15G G25A | 2.42 nM
63 | C22U U43C | 2.31 nM
64 | C32U C70U | 11.5 nM
65 | G25A A77G | 3.54 nM
66 | C24U A28G | 2.43 nM
67 | C13U A27G | 7.37 nM
68 | G45C | 178 nM
69 | G45U | 22.7 nM
70 | U34C C58U | 68.2 nM
71 | A28G U60C | 13.9 nM
72 | C24U C37U | 6.91 nM

Row | Variant | Kd
73 | C71A | ≥ 125 nM
74 | A27G C70U | 17 nM
75 | C24U G33A | 5.72 nM
76 | C57U | ≥ 125 nM
77 | A20G G30A | 30.3 nM
78 | C10U A20G | 3.79 nM
79 | A28G U31C | 5.74 nM
80 | U31C C58U | 1.14 nM
81 | A28G U42C | 6.79 nM
82 | A26G A77G | 3.88 nM
83 | U11C C73U | 44.7 nM
84 | A62G | 3.54 nM
85 | A62U | 3.36 nM
86 | C10U A28G | 4.55 nM
87 | A41G A77G | 7.24 nM
88 | U11C A77G | 9.02 nM
89 | C58U C70U | 4.84 nM
90 | A63C | ≥ 125 nM
91 | A63G | 8.55 nM
92 | G19A | 48.3 nM
93 | G19C | ≥ 125 nM
94 | G19U | ≥ 125 nM
95 | C10G A20G | 4.36 nM
96 | C5G | 5.26 nM

Row | Variant | Kd
97 | U47C A79G | 62.1 nM
98 | A27G G33A | 5.11 nM
99 | G48A | ≥ 125 nM
100 | G48U | 21.3 nM
101 | G48C | ≥ 125 nM
102 | G12U | 18.9 nM
103 | G12A | 22.4 nM
104 | C13U U34C | 36.2 nM
105 | G18U | ≥ 125 nM
106 | C24U A41G | 11.7 nM
107 | G46A | 18.7 nM
108 | G46C | 58.8 nM
109 | G46U | 29.2 nM
110 | U60A | 1.71 nM
111 | U60G | 5.38 nM
112 | G30A G33A | 27.8 nM
113 | G21A | ≥ 125 nM
114 | U59C A77G | 0.842 nM
115 | U42A | 31.8 nM
116 | U42G | 7.09 nM
117 | U42C | 6.72 nM
118 | C24U G68A | 54.1 nM
119 | A23G C74U | 2.27 nM
120 | C37U A77G | 2.53 nM

Row | Variant | Kd
121 | U43C | 4.76 nM
122 | A27G C73U | 10.5 nM
123 | U4G | 4.6 nM
124 | U4C | 7.99 nM
125 | A26G A27G | 2.12 nM
126 | C32A | 3.24 nM
127 | A61C | 5.03 nM
128 | A61G | 3.47 nM
129 | A27G U31C | 4.55 nM
130 | G30A A75G | 41.1 nM
131 | C39G | 9.2 nM
132 | C39U | 10.3 nM
133 | G55A | ≥ 125 nM
134 | G55U | 9.31 nM
135 | G55C | 50.8 nM
136 | G38U | 14.5 nM
137 | C22U A41G | 21.2 nM
138 | A80G | 3.57 nM
139 | A80U | 6.99 nM
140 | A20G C58U | 11.5 nM
141 | A28G U47A | 3.89 nM
142 | G51C | ≥ 125 nM
143 | C29U | 4.49 nM
144 | U56G | 3.15 nM

Row | Variant | Kd
145 | U56A | ≥ 125 nM
146 | A28G G44A | 4.96 nM
147 | C10U C37U | 14.3 nM
148 | C22U C58U | 12.7 nM
149 | G8U | 5.56 nM
150 | G8A | 26.7 nM
151 | A53U | 118 nM
152 | A53G | 33.3 nM
153 | G50C | 67.7 nM
154 | G50U | 12.3 nM
155 | A28G C37U | 7.93 nM
156 | A72C | ≥ 125 nM
157 | U59C | 16.6 nM
158 | A9C | 8 nM
159 | A9G | 14.8 nM
160 | G7A | 43.8 nM
161 | G7C | 88.1 nM
162 | C10U G14A | 6.22 nM
163 | U31C A41G | 3.04 nM
164 | U11C A40G | 4.63 nM
165 | C10U C73U | 5.31 nM
166 | A20G U31C | 35.3 nM
167 | U43C A77G | 5.23 nM
